In publication PMC7893122 (Acta Pharmaceutica Sinica. B, 2020):

Tests used:
[1] = system: Colo680N; experiment: Cell growth inhibition; format: cell-based; conditions: Homo sapiens, COLO-680N, 72 h
In short: (§1)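 Cells seeded in 96-well plates and incubated overnight. DMSO stocks of test compound were thawed at room temperature, diluted with saline to working concentrations, and added for 72 h. Growth read by CCK-8 assay, giving IC50/GI50.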

[2] = system: SMOA1 MB allografts (SMO^W539L); experiment: SMOA1 MB allograft model; format: in vivo, nude mice; conditions: bid
In short: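 Primary SMOA1 MB allografts from ND2:SMOA1 transgenic mice grafted subcutaneously into nude mice. Dosing started at 100–150 mm3 tumour size: test compound p.o. twice daily, vehicle 0.5% CMC-Na, n ≥ 3 per group. Caliper measurement every 3 days; volume = 0.5 × length × width². Body weight tracked; group means ± SEM.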

[3] = biological target: hERG channel (Homo sapiens, UniProt Q12809); experiment: hERG inhibition; format: cell-based
[4] = system: CAL27; experiment: Cell growth inhibition; format: cell-based; conditions: Homo sapiens, CAL-27, 72 h
In short: as §1

[5] = system: endogenous GLI2; experiment: Western blot of endogenous GLI2 in light2 cells; format: cell-based; conditions: 25 at 10 and 100 nmol/L, GDC-0449 100 nmol/L
In short: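 Light2 cells treated with test compound, lysed in LDS sample buffer, and run on SDS-PAGE. Immunoblotting used anti-GLI2 (1:1000), with GAPDH (1:5000) as reference.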

[6] = system: GLI2-MYC; experiment: Western blot of exogenous GLI2-MYC in transfected light2 cells; format: cell-based; conditions: light2 cells transfected with GLI2-MYC
In short: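 Light2 cells lipofected with FLAG-GLI1 or MYC-GLI2-FL; test compound added 24 h after transfection. Lysis in LDS sample buffer, then SDS-PAGE. Immunoblots probed with tag or GLI2 antibodies (1:1000), with GAPDH (1:5000) as reference.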

[7] = system: DOHH-2; experiment: Cell growth inhibition; format: cell-based; conditions: Homo sapiens, DOHH-2, 72 h
In short: as §1

[8] = biological target: BRD4 (BD1) (Homo sapiens, UniProt O60885); experiment: Homogeneous time-resolved fluorescence binding assay, BRD4; conditions: IC50 BRD4 (BD1), mean ± SD from three separate experiments
[9] = system: GLI2; experiment: GLI-luciferase activity in light2 cells after transfection with GLI2; format: cell-based; conditions: read-out: IC50, GLI-luciferase activity provoked by forced expression of GLI2
In short: (§2)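 Light2 cells (NIH-3T3 stably carrying GLI-responsive firefly luciferase and renilla expression vector) lipofected with FLAG-GLI1 or MYC-GLI2-FL. Test compound added 24 h post-transfection, then 36 h exposure. Dual-luciferase read-out, firefly normalised to TK-renilla.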

[10] = system: SMO^D473H; experiment: GLI-luciferase activity in light2 cells with ectopic SMO^D473H; format: cell-based; conditions: read-out: IC50, GLI-luciferase activity induced by SMO^D473H
In short: (§3)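 NIH-3T3-derived light2 reporter cells (stable GLI-responsive firefly luciferase plus renilla vector) with forced SMO expression, exposed to test compound for 36 h. Dual-luciferase kit read-out; firefly signal normalised to TK-renilla.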

[11] = system: H3132; experiment: Cell growth inhibition; format: cell-based; conditions: 72 h
In short: as §1

[12] = system: H1975; experiment: Cell growth inhibition; format: cell-based; conditions: Homo sapiens, NCI-H1975, 72 h
In short: as §1

[13] = system: HT1080; experiment: Cell growth inhibition; format: cell-based; conditions: Homo sapiens, HT-1080, 72 h
In short: as §1

[14] = system: SMO^WT; experiment: GLI-luciferase activity in light2 cells with ectopic SMO^WT; format: cell-based; conditions: read-out: IC50, GLI-luciferase activity induced by SMO^WT
In short: as §3

[15] = system: SMO^W535L; experiment: GLI-luciferase activity in light2 cells with ectopic SMO^W535L; format: cell-based; conditions: read-out: IC50, GLI-luciferase activity induced by SMO^W535L
In short: as §3

[16] = system: HH signaling pathway (GLI-responsive firefly luciferase reporter); experiment: Dual luciferase reporter assay; format: cell-based; conditions: read-out: IC50 GLI-luc reporter
[17] = system: SKM-1; experiment: Cell growth inhibition; format: cell-based; conditions: Homo sapiens, SKM-1, 72 h
In short: as §1

[18] = system: CHL normal cell line; experiment: Cell growth inhibition; format: cell-based; conditions: 72 h
In short: as §1

[19] = system: TOV-21G; experiment: Cell growth inhibition; format: cell-based; conditions: Homo sapiens, TOV21G, 72 h
In short: as §1

[20] = system: HSC-2; experiment: Cell growth inhibition; format: cell-based; conditions: Homo sapiens, HSC-2, 72 h
In short: as §1

[21] = system: N87; experiment: Cell growth inhibition; format: cell-based; conditions: 72 h
In short: as §1

[22] = system: KYSE450; experiment: Cell growth inhibition; format: cell-based; conditions: Homo sapiens, KYSE-450, 72 h
In short: as §1

[23] = system: GLI1; experiment: GLI-luciferase activity in light2 cells after transfection with GLI1; format: cell-based; conditions: read-out: IC50, GLI-luciferase activity provoked by forced expression of GLI1
In short: as §2

[24] = Pharmacokinetics in Sprague–Dawley rats; format: in vivo; conditions: rat
[25] = Sprague-Dawley, plasma, iv, 1 mg/kg
[26] = Sprague-Dawley, plasma, po, 3 mg/kg

Chain of hERG channel (Q12809 whole entry): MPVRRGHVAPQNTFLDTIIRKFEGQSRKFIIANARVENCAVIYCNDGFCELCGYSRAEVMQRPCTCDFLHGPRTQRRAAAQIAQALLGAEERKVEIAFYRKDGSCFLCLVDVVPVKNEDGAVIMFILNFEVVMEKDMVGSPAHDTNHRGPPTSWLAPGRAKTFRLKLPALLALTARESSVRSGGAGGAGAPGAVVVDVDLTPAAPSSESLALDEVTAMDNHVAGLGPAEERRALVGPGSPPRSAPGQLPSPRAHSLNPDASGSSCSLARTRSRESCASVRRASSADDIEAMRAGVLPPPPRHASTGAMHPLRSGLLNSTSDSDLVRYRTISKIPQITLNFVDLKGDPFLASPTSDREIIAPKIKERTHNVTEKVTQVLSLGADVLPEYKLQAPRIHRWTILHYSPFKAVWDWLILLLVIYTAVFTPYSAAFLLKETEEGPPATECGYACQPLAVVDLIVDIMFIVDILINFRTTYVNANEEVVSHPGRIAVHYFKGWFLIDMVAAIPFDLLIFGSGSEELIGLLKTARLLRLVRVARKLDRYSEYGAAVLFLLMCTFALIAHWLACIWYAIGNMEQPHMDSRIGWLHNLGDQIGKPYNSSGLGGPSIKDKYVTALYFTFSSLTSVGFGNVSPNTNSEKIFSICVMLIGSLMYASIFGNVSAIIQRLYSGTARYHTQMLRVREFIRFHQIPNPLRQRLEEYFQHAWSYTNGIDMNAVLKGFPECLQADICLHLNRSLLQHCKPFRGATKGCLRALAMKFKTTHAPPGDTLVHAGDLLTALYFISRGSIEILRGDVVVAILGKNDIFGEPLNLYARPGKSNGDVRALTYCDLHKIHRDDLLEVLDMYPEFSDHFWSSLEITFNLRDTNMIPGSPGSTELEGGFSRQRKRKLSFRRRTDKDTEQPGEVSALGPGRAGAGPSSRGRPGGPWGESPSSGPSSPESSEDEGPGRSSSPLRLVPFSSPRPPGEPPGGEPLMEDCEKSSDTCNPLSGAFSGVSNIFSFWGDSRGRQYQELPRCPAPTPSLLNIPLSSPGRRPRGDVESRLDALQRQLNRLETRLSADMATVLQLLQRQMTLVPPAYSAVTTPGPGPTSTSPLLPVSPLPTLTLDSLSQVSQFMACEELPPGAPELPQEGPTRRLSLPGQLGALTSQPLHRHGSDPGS

Cn1cc(-c2cc(N3CCCCS3(=O)=O)ccc2Oc2ccc(F)cc2F)c2c(F)c[nH]c2c1=O [Compound 25]
GI50 [1]: 2300 nM | Tolerability ([2]; 5 mg/kg p.o.): well tolerant | tumor growth inhibition (TGI) ([2]; 5 mg/kg p.o., Fig. 6A): 83.3% | Tolerability ([2]; 10 mg/kg p.o.): well tolerant | tumor growth inhibition (TGI) ([2]; 10 mg/kg p.o., Fig. 5A): 88.2% | Body weight change ([2]; 10 mg/kg p.o., Fig. 5B): No obvious body weight loss | tumor growth inhibition (TGI) ([2]; 10 mg/kg p.o., Fig. 6A): 87.6% | IC50 [3]: 27300 nM | GI50 [4]: 110 nM | Effect on abundance of endogenous GLI2 proteins [5]: dramatically reduced | Effect on expression of exogenous GLI2-MYC [6]: failed to inhibit | GI50 [7]: 6.6 nM | IC50 [8]: 1.51 ± 0.43 nM | IC50 [9]: 2.2 nM | IC50 [10]: 1.44 nM | GI50 [11]: 140 nM | GI50 [12]: 34 nM | GI50 [13]: 1000 nM | IC50 [14]: 1.16 nM | IC50 [15]: 1.13 nM | IC50 [16]: 0.48 ± 0.08 nM | GI50 [17]: 19 nM | GI50 [18]: > 10000 nM | GI50 [19]: 23 nM | GI50 [20]: 770 nM | GI50 [21]: 130 nM | GI50 [22]: 1600 nM | IC50 [23]: 0.97 nM | AUC(0-inf) [24, 25]: 614 ng·h/mL | AUC(0-t) [24, 25]: 614 ng·h/mL | MRT inf [24, 25]: 46.2 min | clearance [24, 25]: 27.2 mL/min/kg | half-life [24, 25]: 32.4 min | AUC(0-inf) [24, 26]: 406 ng·h/mL | AUC(0-t) [24, 26]: 406 ng·h/mL | Cmax [24, 26]: 503 ng/mL | MRT inf [24, 26]: 57 min | Tmax [24, 26]: 15 min | half-life [24, 26]: 57.6 min | Vss_obs ([24]; i.v. 1 mg/kg): 1.258 L/kg
